Test results taken from ChEMBL document CHEMBL5108029, “SILAC-based chemoproteomics reveals a neoligan analogue as an anti-inflammatory agent targeting IRGM to ameliorate cytokine storm” (Eur J Med Chem, 2022).
The source made the active and inactive calls. The rule behind the calls is not given here.

What was measured:
[1] = Inhibition of cytokine storm in CLP-induced sepsis C57BL/6J mouse model assessed as disruption of Th1 and Th2 cells imbalance by measuring CD4+IL4-negative cells at 100 mg/kg by flow cytometry (reference value: 95.3%); format: functional; set-up: scale not given: the % may be the effect or the level left
[2] = system: RAW264.7; assay: Anti-inflammatory activity against LPS-stimulated mouse RAW264.7 cells assessed as reduction in M1 polarization of macrophages at 100 to 500 nM incubated for 48 hrs in presence of LPS by flow cytometry; format: functional, cell-based; conditions: dose 100-500 nM
Procedure, shortened: (§1)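 RAW 264.7 cells in DMEM with 10% heat-inactivated FBS at 37 °C, 5% CO2, subcultured at 70–80% confluence. Seeded at 1 × 10^6 cells/mL in medium with 1 μg/mL LPS, with compound at final 100 nM or 500 nM. After 48 h, M1 differentiation and TNF-α are read by flow cytometry.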

[3] = biological target: T1, Immunity-related GTPase family M protein (Homo sapiens) (UniProt A1A4Y4); assay: Binding affinity to IRGM (unknown origin) by gene ontology analysis
T1 sequence (whole entry): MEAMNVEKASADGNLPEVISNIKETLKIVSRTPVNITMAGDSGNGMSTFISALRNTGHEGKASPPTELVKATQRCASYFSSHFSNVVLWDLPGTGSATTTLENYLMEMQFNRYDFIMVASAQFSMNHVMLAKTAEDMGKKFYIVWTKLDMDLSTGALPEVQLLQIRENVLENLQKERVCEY

[4] = biological target: T1, Immunity-related GTPase family M protein (Homo sapiens); assay: Binding affinity to IRGM (unknown origin) assessed as protection of protein from pronase proteolysis by DARTS analysis; conditions: dose 1-100 µM, DDE = dose-dependent effect
Procedure, shortened: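 DARTS: samples treated with compound at 1–100 μM, then digested with pronase; IRGM detected by immunoblot.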

[5] = system: CD4+ve Th; assay: Inhibition of cytokine storm in ConA/1L-12-stimulated C57BL/6 mouse CD4+ T-lymphocytes assessed as reduction in Th1 cell differentiation by measuring proportion of CD4+IFNgamma-negative cells at 500 nM incubated for 48 hrs by flow cytometry (reference value: 31%); format: functional; set-up: scale not given: the % may be the effect or the level left
Procedure, shortened: (§2)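 Splenocytes from C57BL/6 mice after erythrocyte lysis, filtration and counting. Cultured in complete medium with ConA and IL-2 under Th1, Th2 or Th17 differentiation conditions with compound for 48 h. Then PMA, ionomycin and GolgiStop (1:1000) for 4 h. CD4 and intracellular cytokines stained and read by flow cytometry.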

[6] = system: RAW264.7; assay: Anti-inflammatory activity against LPS-stimulated mouse RAW264.7 cells assessed as proportion of polarized M1 macrophages at 500 nM incubated for 48 hrs in presence of LPS by flow cytometry (reference value: 90.3%); format: functional; procedure, shortened: as §1
[7] = system: CD4+ve Th; assay: Inhibition of cytokine storm in ConA/1L-12-stimulated C57BL/6 mouse CD4+ T-lymphocytes assessed as reduction in Th1 cell differentiation by measuring proportion of CD4+IFNgamma-positive cells at 500 nM incubated for 48 hrs by flow cytometry (reference value: 69%); format: functional; set-up: scale not given: the % may be the effect or the level left; procedure, shortened: as §2
[8] = Inhibition of cytokine storm in CLP-induced sepsis C57BL/6J mouse model assessed as reduction in Th17 cell differentiation by measuring CD4+IL17A-positive cells at 100 mg/kg by flow cytometry (reference value: 49.8%); format: functional; set-up: scale not given: the % may be the effect or the level left
[9] = system: RAW264.7; assay: Anti-inflammatory activity against LPS-stimulated mouse RAW264.7 cells assessed as reduction in TNF-alpha expression of M1 macrophages at 100 to 500 nM incubated for 48 hrs in presence of LPS by flow cytometry; format: functional, cell-based; conditions: dose 100-500 nM; procedure, shortened: as §1
[10] = system: Mus musculus; assay: Anti-inflammatory activity against CLP-induced sepsis C57BL/6J mouse model assessed as proportion of M1 macrophages at 100 mg/kg by flow cytometry (reference value: 98.4%); format: functional
[11] = system: RAW264.7; assay: Anti-inflammatory activity against LPS-stimulated mouse RAW264.7 cells assessed as proportion of polarized M1 macrophages at 100 nM incubated for 48 hrs in presence of LPS by flow cytometry (reference value: 90.3%); format: functional; procedure, shortened: as §1
[12] = system: Mus musculus; assay: Anti-inflammatory activity against CLP-induced sepsis C57BL/6J mouse model assessed as proportion of Tr1 cells producing IL-10 at 100 mg/kg by flow cytometry (reference value: 24.5%); format: functional
[13] = system: Mus musculus; assay: Anti-inflammatory activity against CLP-induced sepsis C57BL/6J mouse model assessed as proportion of Foxp3-positive Treg cells at 100 mg/kg by flow cytometry (reference value: 2.08%); format: functional
[14] = Inhibition of cytokine storm in CLP-induced sepsis C57BL/6J mouse model assessed as disruption of Th1 and Th2 cells imbalance by measuring CD4+IL4-positive cells at 100 mg/kg by flow cytometry (reference value: 4.69%); format: functional; set-up: scale not given: the % may be the effect or the level left
[15] = system: Mus musculus; assay: Anti-inflammatory activity against CLP-induced sepsis C57BL/6J mouse model assessed as reduction in edema and hepatocyte necrosis at 100 mg/kg by Hematoxylin and eosin staining based analysis; format: functional, organism-based
Procedure, shortened: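 Liver tissue from CLP-septic C57BL/6J male mice (8–10 wk), stained with H&E and examined for edema and hepatocyte necrosis.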

[16] = system: RAW264.7; assay: Anti-inflammatory activity against LPS-stimulated mouse RAW264.7 cells assessed as TNF-alpha expression of M1 macrophages at 100 nM incubated for 48 hrs in presence of LPS by flow cytometry (reference value: 82.1%); format: functional; procedure, shortened: as §1
[17] = system: CD4+ve Th; assay: Cytotoxicity against C57BL/6 mouse CD4+ T-lymphocytes at 500 nM measured upto 48 hrs; format: toxicity, cell-based; conditions: 0.5 µM
[18] = system: Mus musculus; assay: Anti-inflammatory activity against CLP-induced sepsis C57BL/6J mouse model assessed as proportion of neutrophils at 100 mg/kg by flow cytometry (reference value: 6.6%); format: functional
[19] = system: CD4+ve Th; assay: Inhibition of cytokine storm in ConA/1L-12-stimulated C57BL/6 mouse CD4+ T-lymphocytes assessed as reduction in Th17 cell differentiation by measuring proportion of CD4+IL17A-positive cells at 500 nM incubated for 48 hrs by flow cytometry (reference value: 68.4%); format: functional; set-up: scale not given: the % may be the effect or the level left; procedure, shortened: as §2
[20] = system: CD4+ve Th; assay: Inhibition of cytokine storm in ConA/1L-12-stimulated C57BL/6 mouse CD4+ T-lymphocytes assessed as reduction in Th2 cell differentiation by measuring proportion of CD4+IL4-positive cells at 500 nM incubated for 48 hrs by flow cytometry (reference value: 67.6%); format: functional; set-up: scale not given: the % may be the effect or the level left; procedure, shortened: as §2
[21] = system: CD4+ve Th; assay: Inhibition of cytokine storm in ConA/1L-12-stimulated C57BL/6 mouse CD4+ T-lymphocytes assessed as reduction in Th2 cell differentiation by measuring proportion of CD4+IL4-negative cells at 500 nM incubated for 48 hrs by flow cytometry (reference value: 32.4%); format: functional; set-up: scale not given: the % may be the effect or the level left; procedure, shortened: as §2
[22] = biological target: T2, Immunity-related GTPase family M protein 1 (Mus musculus) (UniProt Q60766); assay: Binding affinity to IRGM in LPS-stimulated mouse RAW264.7 cells by competitive pull down based immunoblot analysis; format: cell-based; conditions: dose 10-100 µM, DDE = dose-dependent effect
T2 sequence (whole entry): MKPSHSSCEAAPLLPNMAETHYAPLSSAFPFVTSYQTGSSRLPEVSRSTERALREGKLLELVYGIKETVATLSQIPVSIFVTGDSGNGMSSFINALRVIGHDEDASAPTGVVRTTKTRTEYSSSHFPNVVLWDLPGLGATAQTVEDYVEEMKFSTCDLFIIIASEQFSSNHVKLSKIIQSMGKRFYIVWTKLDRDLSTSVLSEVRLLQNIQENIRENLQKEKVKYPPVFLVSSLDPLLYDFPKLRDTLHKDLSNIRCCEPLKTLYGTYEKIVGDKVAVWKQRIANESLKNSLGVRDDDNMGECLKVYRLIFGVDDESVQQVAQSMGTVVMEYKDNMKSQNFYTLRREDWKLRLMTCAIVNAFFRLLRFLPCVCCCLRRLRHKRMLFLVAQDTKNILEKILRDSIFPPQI
Procedure, shortened: (§3)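 Lysates of LPS-polarized (1 μg/mL, 48 h) RAW 264.7 cells at 2 mg/mL, incubated 3 h at room temperature with 100 μM probe 10 plus competitor at 10–100 μM. Then UV 365 nm crosslinking, click with biotin-azide, streptavidin pull-down, and immunoblotting for IRGM.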

[23] = Inhibition of cytokine storm in CLP-induced sepsis C57BL/6J mouse model assessed as reduction in Th17 cell differentiation by measuring CD4+IL17A-negative cells at 100 mg/kg by flow cytometry (reference value: 50.2%); format: functional; set-up: scale not given: the % may be the effect or the level left
[24] = system: RAW264.7; assay: Anti-inflammatory activity against LPS-stimulated mouse RAW264.7 cells assessed as TNF-alpha expression of M1 macrophages at 500 nM incubated for 48 hrs in presence of LPS by flow cytometry (reference value: 82.1%); format: functional; procedure, shortened: as §1
[25] = biological target: T1, Immunity-related GTPase family M protein (Homo sapiens); assay: Binding affinity to IRGM (unknown origin) assessed as protection of protein from temperature-dependent denaturation at 100 uM by CETSA analysis
[26] = system: CD4+ve Th; assay: Inhibition of cytokine storm in ConA/1L-12-stimulated C57BL/6 mouse CD4+ T-lymphocytes assessed as reduction in Th17 cell differentiation by measuring proportion of CD4+IL17A-negative cells at 500 nM incubated for 48 hrs by flow cytometry (reference value: 31.6%); format: functional; set-up: scale not given: the % may be the effect or the level left; procedure, shortened: as §2
[27] = biological target: T2, Immunity-related GTPase family M protein 1 (Mus musculus); assay: Binding affinity to IRGM in LPS-stimulated mouse RAW264.7 cells at 100 uM preincubated with LPS for 48 hrs followed by incubation with compound for 3 hrs by SILAC-pull down based analysis; format: cell-based
Procedure, shortened: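 RAW 264.7 cells were SILAC heavy- or light-labeled and polarized with 1 μg/mL LPS for 48 h. Lysates at 2 mg/mL in PBS: heavy with probe 10 (100 μM), light with 100 μM competitor, 3 h at room temperature. Then 365 nm UV at 4 °C and click with biotin-azide (final 500 μM) and Cu+ (final 1 mM) for 3 h. Acetone precipitation, streptavidin bead capture, SDS-PAGE and MS; Heavy/Light ratios by MaxQuant.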

[28] = Inhibition of cytokine storm in CLP-induced sepsis C57BL/6J mouse model assessed as disruption of Th1 and Th2 cells imbalance by measuring CD4+IFNgamma-positive cells at 100 mg/kg by flow cytometry (reference value: 73.7%); format: functional; set-up: scale not given: the % may be the effect or the level left
[29] = biological target: T2, Immunity-related GTPase family M protein 1 (Mus musculus); assay: Binding affinity to IRGM in LPS-stimulated mouse RAW264.7 cells at 100 uM preincubated with LPS for 48 hrs followed by incubation with compound for 3 hrs by immunoblot analysis; format: cell-based; procedure, shortened: as §3
[30] = Inhibition of cytokine storm in CLP-induced sepsis C57BL/6J mouse model assessed as disruption of Th1 and Th2 cells imbalance by measuring CD4+IFNgamma-negative cells at 100 mg/kg by flow cytometry (reference value: 26.3%); format: functional; set-up: scale not given: the % may be the effect or the level left

Structure (SMILES)	Activity [2]	Activity [5] [%]	Activity [6] [%]	Activity [7] [%]	Activity [9]	Activity [11] [%]	Activity [16] [%]	Activity [17]	Activity [19] [%]	Activity [20] [%]	Activity [21] [%]	Activity [24] [%]	Activity [26] [%]	also measured
C=CCc1cc2c(cc1O)O[C@H](c1ccc(OC)c(OC)c1)[C@H]2C	Active	57.2	83.2	42.8	Active	82.9	19.5	Non-Toxic	42.3	35.1	64.9	22.8	57.7	Activity [1]: 98.5%; Activity [3]: Active; Activity [4]: Dde; Activity [8]: 17.5%; Activity [10]: 71.3%; Activity [12]: 11.2%; Activity [13]: 0.53%; Activity [14]: 1.53%; Activity [15]: Active; Activity [18]: 1.09%; Activity [22]: Dde; Activity [23]: 82.5%; Activity [25]: Active; Activity [27]: Active; Activity [28]: 11.3%; Activity [29]: Active; Activity [30]: 88.7%
C=CCOc1cccc(OC/C=C/c2ccc(OC)c(OC)c2)c1	Active	74.4		25.6	Active			Non-Toxic	23.9	14.8	85.2		76.1	
C=CCC1=C[C@]2(OC)C(=CC1=O)O[C@H](c1ccc(OC)c(OC)c1)[C@H]2C		75.7		24.3	Active			Non-Toxic	21.4	14.3	85.7		78.6	
C#CCCC1(CCOc2cc3c(cc2CC=C)[C@H](C)[C@@H](c2ccc(OC)c(OC)c2)O3)N=N1			82.6			81.8	28.9					26.6		
C[C@]12CCC(=O)C=C1CC[C@@H]1[C@@H]2[C@@H](O)C[C@@]2(C)[C@H]1CC[C@]2(O)C(=O)CO					Active									
COc1ccc(/C=C/COc2cccc(O)c2)cc1OC		74.9		25.1	Active			Non-Toxic	25.9	24	76		74.1	
